≈ marks a conversion by molar mass, not a printed value.
Columns and labels:
[1] = biological target: T1, Sterol 24-C-methyltransferase (Yarrowia lipolytica) (UniProt Q6C2D9); experiment: Inhibition of Yarrowia lipolytica 24-SMT assessed as 5-dehydroepisterol-3-trimethylsilyl derivative at 0.2 ug/mL after 48 hrs by GC-MS analysis relative to untreated control; parameters: scale not given: the % may be the effect or the level left
T1 sequence (whole entry): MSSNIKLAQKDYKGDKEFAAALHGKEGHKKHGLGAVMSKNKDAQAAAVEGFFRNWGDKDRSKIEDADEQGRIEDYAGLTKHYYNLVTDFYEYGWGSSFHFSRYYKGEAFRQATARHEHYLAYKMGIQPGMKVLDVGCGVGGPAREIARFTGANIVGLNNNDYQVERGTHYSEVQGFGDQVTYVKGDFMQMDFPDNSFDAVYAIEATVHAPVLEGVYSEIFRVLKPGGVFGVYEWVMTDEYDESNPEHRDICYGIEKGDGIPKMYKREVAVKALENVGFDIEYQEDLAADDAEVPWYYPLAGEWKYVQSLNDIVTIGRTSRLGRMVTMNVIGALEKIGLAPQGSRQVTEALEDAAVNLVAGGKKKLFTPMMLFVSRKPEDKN
Method in brief: (§1)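 Whole-cell sterol profiling. Y. lipolytica at 50,000 CFU/mL was exposed to compounds added from ethanol for 48 ± 2 h at 28 °C, and the MIC/2 and/or MIC/4 wells were used. Cells were pelleted and PBS-washed, then saponified in 1 M NaOH at 70 °C for 1 h. Sterols were extracted into TBME with a cholesterol internal standard and silylated to TMS ethers. GC-MS full scan, with each sterol given as % of total integrated quantifier-ion area.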

[2] = biological target: T1, Sterol 24-C-methyltransferase (Yarrowia lipolytica); experiment: Inhibition of Yarrowia lipolytica 24-SMT assessed as dehydroergosterol-3-trimethylsilyl derivative at 0.2 ug/mL after 48 hrs by GC-MS analysis relative to untreated control; parameters: scale not given: the % may be the effect or the level left; method in brief: as §1
[3] = biological target: T1, Sterol 24-C-methyltransferase (Yarrowia lipolytica); experiment: Inhibition of Yarrowia lipolytica 24-SMT assessed as cholesta-7,24-dien-3-trimethylsilyl derivative at 0.2 ug/mL after 48 hrs by GC-MS analysis relative to untreated control; parameters: scale not given: the % may be the effect or the level left; method in brief: as §1
[4] = biological target: T1, Sterol 24-C-methyltransferase (Yarrowia lipolytica); experiment: Inhibition of Yarrowia lipolytica 24-SMT assessed as zymosterol-3-trimethylsilyl derivative level at 0.2 ug/mL after 48 hrs by GC-MS analysis relative to untreated control; parameters: scale not given: the % may be the effect or the level left; method in brief: as §1
[5] = biological target: T1, Sterol 24-C-methyltransferase (Yarrowia lipolytica); experiment: Inhibition of Yarrowia lipolytica 24-SMT assessed as cholesta-5,7,24-trien-3-trimethylsilyl derivative at 0.2 ug/mL after 48 hrs by GC-MS analysis relative to untreated control; parameters: scale not given: the % may be the effect or the level left; method in brief: as §1
[6] = biological target: T1, Sterol 24-C-methyltransferase (Yarrowia lipolytica); experiment: Inhibition of Yarrowia lipolytica 24-SMT assessed as lanosterol-3-trimethylsilyl derivative at 0.2 ug/mL after 48 hrs by GC-MS analysis relative to untreated control; parameters: scale not given: the % may be the effect or the level left; method in brief: as §1
[7] = test system: Yarrowia lipolytica; experiment: Antimicrobial activity against Yarrowia lipolytica after 48 hrs; type: functional
Method in brief: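 Broth dilution MIC per DIN 58940-84. Log-phase Y. lipolytica in yeast extract/peptone/glucose medium, counted against a 0.5 McFarland standard (A570) and seeded at 50,000 CFU/mL in 2 mL wells. Compounds added from ethanol; final concentrations 2 to 0.06125 µg/mL unless otherwise stated. Plates incubated 48 ± 2 h at 28 °C. MIC is the lowest concentration with no visible growth.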

[8] = biological target: T1, Sterol 24-C-methyltransferase (Yarrowia lipolytica); experiment: Inhibition of Yarrowia lipolytica 24-SMT assessed as 5-dehydroepisterol-3-trimethylsilyl derivative at 2 ug/mL after 48 hrs by GC-MS analysis relative to untreated control; parameters: scale not given: the % may be the effect or the level left; method in brief: as §1
[9] = biological target: T1, Sterol 24-C-methyltransferase (Yarrowia lipolytica); experiment: Inhibition of Yarrowia lipolytica 24-SMT assessed as cholesta-5,7,24-trien-3-trimethylsilyl derivative at 2 ug/mL after 48 hrs by GC-MS analysis relative to untreated control; parameters: scale not given: the % may be the effect or the level left; method in brief: as §1
[10] = biological target: T1, Sterol 24-C-methyltransferase (Yarrowia lipolytica); experiment: Inhibition of Yarrowia lipolytica 24-SMT assessed as dehydroergosterol-3-trimethylsilyl derivative at 2 ug/mL after 48 hrs by GC-MS analysis relative to untreated control; parameters: scale not given: the % may be the effect or the level left; method in brief: as §1
[11] = biological target: T1, Sterol 24-C-methyltransferase (Yarrowia lipolytica); experiment: Inhibition of Yarrowia lipolytica 24-SMT assessed as cholesta-7,24-dien-3-trimethylsilyl derivative at 2 ug/mL after 48 hrs by GC-MS analysis relative to untreated control; parameters: scale not given: the % may be the effect or the level left; method in brief: as §1
[12] = biological target: T1, Sterol 24-C-methyltransferase (Yarrowia lipolytica); experiment: Inhibition of Yarrowia lipolytica 24-SMT assessed as cholesta-5,7,24-trien-3-trimethylsilyl derivative at 0.1 ug/mL after 48 hrs by GC-MS analysis relative to untreated control; parameters: scale not given: the % may be the effect or the level left; method in brief: as §1
[13] = biological target: T1, Sterol 24-C-methyltransferase (Yarrowia lipolytica); experiment: Inhibition of Yarrowia lipolytica 24-SMT assessed as cholesta-7,24-dien-3-trimethylsilyl derivative at 0.1 ug/mL after 48 hrs by GC-MS analysis relative to untreated control; parameters: scale not given: the % may be the effect or the level left; method in brief: as §1
[14] = biological target: T1, Sterol 24-C-methyltransferase (Yarrowia lipolytica); experiment: Inhibition of Yarrowia lipolytica 24-SMT assessed as zymosterol-3-trimethylsilyl derivative level at 0.1 ug/mL after 48 hrs by GC-MS analysis relative to untreated control; parameters: scale not given: the % may be the effect or the level left; method in brief: as §1
[15] = biological target: T1, Sterol 24-C-methyltransferase (Yarrowia lipolytica); experiment: Inhibition of Yarrowia lipolytica 24-SMT assessed as dehydroergosterol-3-trimethylsilyl derivative at 0.1 ug/mL after 48 hrs by GC-MS analysis relative to untreated control; parameters: scale not given: the % may be the effect or the level left; method in brief: as §1
[16] = biological target: T1, Sterol 24-C-methyltransferase (Yarrowia lipolytica); experiment: Inhibition of Yarrowia lipolytica 24-SMT assessed as lanosterol-3-trimethylsilyl derivative at 0.1 ug/mL after 48 hrs by GC-MS analysis relative to untreated control; parameters: scale not given: the % may be the effect or the level left; method in brief: as §1
[17] = biological target: T1, Sterol 24-C-methyltransferase (Yarrowia lipolytica); experiment: Inhibition of Yarrowia lipolytica 24-SMT assessed as 5-dehydroepisterol-3-trimethylsilyl derivative at 0.1 ug/mL after 48 hrs by GC-MS analysis relative to untreated control; parameters: scale not given: the % may be the effect or the level left; method in brief: as §1
[18] = biological target: T1, Sterol 24-C-methyltransferase (Yarrowia lipolytica); experiment: Inhibition of Yarrowia lipolytica 24-SMT assessed as cholesta-5,7,24-trien-3-trimethylsilyl derivative at 8 ug/mL after 48 hrs by GC-MS analysis relative to untreated control; parameters: scale not given: the % may be the effect or the level left; method in brief: as §1
[19] = biological target: T1, Sterol 24-C-methyltransferase (Yarrowia lipolytica); experiment: Inhibition of Yarrowia lipolytica 24-SMT assessed as 5-dehydroepisterol-3-trimethylsilyl derivative at 8 ug/mL after 48 hrs by GC-MS analysis relative to untreated control; parameters: scale not given: the % may be the effect or the level left; method in brief: as §1
[20] = biological target: T1, Sterol 24-C-methyltransferase (Yarrowia lipolytica); experiment: Inhibition of Yarrowia lipolytica 24-SMT assessed as dehydroergosterol-3-trimethylsilyl derivative at 8 ug/mL after 48 hrs by GC-MS analysis relative to untreated control; parameters: scale not given: the % may be the effect or the level left; method in brief: as §1
[21] = biological target: T1, Sterol 24-C-methyltransferase (Yarrowia lipolytica); experiment: Inhibition of Yarrowia lipolytica 24-sterol C-methyltransferase assessed as ergosterol-3-trimethylsilyl derivative level at 2 ug/mL after 48 hrs by GC-MS analysis relative to untreated control; parameters: scale not given: the % may be the effect or the level left; method in brief: as §1
[22] = biological target: T1, Sterol 24-C-methyltransferase (Yarrowia lipolytica); experiment: Inhibition of Yarrowia lipolytica 24-SMT assessed as cholesta-7,24-dien-3-trimethylsilyl derivative at 8 ug/mL after 48 hrs by GC-MS analysis relative to untreated control; parameters: scale not given: the % may be the effect or the level left; method in brief: as §1

SMILES: CC(C)C(C)NC[C@@H](C)[C@H]1CC[C@H]2C3=CC[C@H]4C[C@@H](O)CC[C@]4(C)[C@H]3CC[C@]12C (mixture of isomers)
- Activity [1]: 4.6%
- Activity [2]: 73.3%
- Activity [3]: 2.4%
- Activity [4]: 1.4%
- Activity [5]: 18%
- Activity [6]: 0.3%
- MIC [7]: 0.5 µg/mL

SMILES: CCCC[S+](C)C[C@@H](C)[C@H]1CC[C@H]2C3=CC[C@H]4C[C@@H](O)CC[C@]4(C)[C@H]3CC[C@]12C.[I-] (mixture of isomers)
- Activity [8]: 1%
- Activity [9]: 87.5%
- Activity [10]: 7.8%
- Activity [11]: 3.5%
- MIC [7]: > 2 µg/mL

SMILES: CC(C)CNC[C@@H](C)[C@H]1CC[C@H]2C3=CC[C@H]4C[C@@H](O)CC[C@]4(C)[C@H]3CC[C@]12C
- Activity [12]: 43.3%
- Activity [13]: 3.1%
- Activity [14]: 1.2%
- Activity [15]: 47.6%
- Activity [16]: 0.3%
- Activity [17]: 4.4%
- MIC [7]: 0.25 µg/mL (≈ 0.645 µM)

SMILES: C[C@H](CNCCCN(C)C)[C@H]1CC[C@H]2C3=CC[C@H]4C[C@@H](O)CC[C@]4(C)[C@H]3CC[C@]12C
- Activity [8]: 3.3%
- Activity [18]: 65.4%
- Activity [19]: 2.3%
- Activity [20]: 27.2%
- Activity [9]: 25.6%
- Activity [10]: 66.4%
- Activity [11]: 2%
- Activity [21]: 2.7%
- Activity [22]: 5.1%
- MIC [7]: > 2 µg/mL

Source: ChEMBL document CHEMBL1152672, “Side chain azasteroids and thiasteroids as sterol methyltransferase inhibitors in ergosterol biosynthesis” (2009)
